37 variants from the RNAGym collection of RNA variant scans (doi:10.1126/science.aae0568) can be followed below.

To fix the notation:
B1: tRNA (parent)
chain: GUUCCGUUGGCGUAAUGGUAACGCGUCUCCCUCCUAAGGAGAAGACUGCGGGUUCGAGUCCCGUACGGAACG

Variants at the floor of the assay were thinned out. A value given as a limit tells only on which side of the number the result lay.

Variants of B1 are the subject of this data set. Briefly: yeast fitness relative to wild type (ratio to wild type); higher = fitter; tRNA-Arg(CCU), competitive growth, 37 C, YPD. Put shortly:
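The tRNA-Arg(CCU) gene variants were made by chemical synthesis with a 3% per-site mutation rate at 69 sites and inserted at the native genomic locus of Saccharomyces cerevisiae. After pooling, the strains were competed in YPD at 37°C for 24 hours in six parallel replicates. Gene amplicons from the start population and each end population were read by 100-nucleotide paired-end sequencing, and Darwinian fitness relative to wild type was taken from genotype frequency changes. Genotypes needed ≥ 100 starting reads, and estimates < 0.5 were set to 0.5.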
For GUUCCGUUGGCGUAAUGGUAACGCGUCUCCCUCCUAAGGAGAAGACUGCGGGUUCGAGUCACGUGCGAAACG [C61A A65G G68A], the yeast fitness was no more than 0.5.
As to GUUCCGUUGGCGUAAUGGUAACGCGUCUCCCUCCUAAGGAGAAGACUGCGGGUUCGAGUACCAUACGGAACG [C60A G63A], the yeast fitness was determined as 0.584.
In the case of GUUCCGUUGGCGUAAUGGUAACGCGUCUCCCUCCUAAGGAGAAGACUGCGGGUUCGAGUCGCGUUCGGAACG [C61G A65U], the yeast fitness is 0.651.
In the case of GUUCCGUUGGCGUAAUGGUAACGCGUCUCCCUCCUAAGGAGAAGACUGCGGGUUCGAGCCCCGAACGGAACG [U59C U64A], the yeast fitness amounted to 0.677.
Regarding GUUCCGUUGGCGUAAUGGUAACGCGUCUCCCUCCUAAGGAGAAGACUGCGGGUUCGAGCCCCGCACGGAACG [U59C U64C], the yeast fitness is 0.92.
As to GUUCCGUUGGCGUAAUGGUAACGCGUCUCCCUCCUAAGGAGAAGACUGCGGGUUCGAGUCACGUACGCAACG [C61A G68C], the yeast fitness came out at 0.607.
In the case of GUUCCGUUGGCGUAAUGGUAACGCGUCUCCCUCCUAAGGAGAAGACUGCGGGUUCGAGUCACGUACGUAACG [C61A G68U] it was 0.534; in that of GUUCCGUUGGCGUAAUGGUAACGCGUCUCCCUCCUAAGGAGAAGACUGCGGGUUCGAGUUCCGUACGGAACG [C60U], 0.779; in that of GUUCCGUUGGCGUAAUGGUAACGCGUCUCCCUCCUAAGGAGAAGACUGCGGGUUCGAGUACCGUACGGAACG [C60A], 0.613.
With GUUCCGUUGGCGUAAUGGUAACGCGUCUCCCUCCUAAGGAGAAGACUGCGGGUUCGAGUGCCGUACGGAACG [C60G], the yeast fitness stood at 0.664.
GUUCCGUUGGCGUAAUGGUAACGCGUCUCCCUCCUAAGGAGAAGACUGCGGGUUCGAGUUCCGUACGGAUCG [C60U A70U]: the yeast fitness stood at 0.655.
In the case of GUUCCGUUGGCGUAAUGGUAACGCGUCUCCCUCCUAAGGAGAAGACUGCGGGUUCGAGUUCCGUACGGACCG [C60U A70C], the yeast fitness is 0.732.
Take GUUCCGUUGGCGUAAUGGUAACGCGUCUCCCUCCUAAGGAGAAGACUGCGGGUUCGAGUGCCGUACGGGACG [C60G A69G]: the yeast fitness stood at 0.597.
As for GUUCCGUUGGCGUAAUGGUAACGCGUCUCCCUCCUAAGGAGAAGACUGCGGGUUCGAGUGCCAUUUGGAACG [C60G G63A A65U C66U], the yeast fitness is no more than 0.5.
Consider GUUCCGUUGGCGUAAUGGUAACGCGUCUCCCUCCUAAGGAGAAGACUGCGGGUUCGAGUACUGUACGGAACG [C60A C62U], for which the yeast fitness was 0.624.
In the case of GUUCCGUUGGCGUAAUGGUAACGCGUCUCCCUCCUAAGGAGAAGACUGCGGGUUCGAGUCACGAACGGUACG [C61A U64A A69U], the yeast fitness came to 0.558.
Regarding GUUCCGUUGGCGUAAUGGUAACGCGUCUCCCUCCUAAGGAGAAGACUGCGGGUUCGAGGCCCGUCAGGAACG [U59G A65C C66A], the yeast fitness is no more than 0.5.
The same measure for GUUCCGUUGGCGUAAUGGUAACGCGUCUCCCUCCUAAGGAGAAGACUGCGGGUUCGAGUUCCGUACUGAACG [C60U G67U]: 0.678; for GUUCCGUUGGCGUAAUGGUAACGCGUCUCCCUCCUAAGGAGAAGACUGCGGGUUCGAGUUCCGUACCGAACG [C60U G67C]: 0.828; for GUUCCGUUGGCGUAAUGGUAACGCGUCUCCCUCCUAAGGAGAAGACUGCGGGUUCGAGGCCCGUACGGAUCG [U59G A70U]: 0.747.
Take GUUCCGUUGGCGUAAUGGUAACGCGUCUCCCUCCUAAGGAGAAGACUGCGGGUUCGAGUUCCGUUCGGAACG [C60U A65U]: the yeast fitness stood at 0.816.
As for GUUCCGUUGGCGUAAUGGUAACGCGUCUCCCUCCUAAGGAGAAGACUGCGGGUUCGAGUUCCGUCCGGAACG [C60U A65C], the yeast fitness worked out at 0.764.
With GUUCCGUUGGCGUAAUGGUAACGCGUCUCCCUCCUAAGGAGAAGACUGCGGGUUCGAGUUCCGUGCGGAACG [C60U A65G], the yeast fitness is 0.86.
As for GUUCCGUUGGCGUAAUGGUAACGCGUCUCCCUCCUAAGGAGAAGACUGCGGGUUCGAGUGCCGUACCGAACG [C60G G67C], the yeast fitness is 0.574.
In the case of GUUCCGUUGGCGUAAUGGUAACGCGUCUCCCUCCUAAGGAGAAGACUGCGGGUUCGAGUGCGGUACGGAGCG [C60G C62G A70G] it was no more than 0.5; in that of GUUCCGUUGGCGUAAUGGUAACGCGUCUCCCUCCUAAGGAGAAGACUGCGGGUUCGAGUGCCGCACGGAACG [C60G U64C], 0.568; in that of GUUCCGUUGGCGUAAUGGUAACGCGUCUCCCUCCUAAGGAGAAGACUGCGGGUUCGAGUGCUGUACGGAACG [C60G C62U], 0.743.
On to GUUCCGUUGGCGUAAUGGUAACGCGUCUCCCUCCUAAGGAGAAGACUGCGGGUUCGAGUCACGUACGGAUCG [C61A A70U], for which the yeast fitness stood at 0.673.
Regarding GUUCCGUUGGCGUAAUGGUAACGCGUCUCCCUCCUAAGGAGAAGACUGCGGGUUCGAGUUCUGUACGGACCG [C60U C62U A70C], the yeast fitness amounted to 0.539.
As to GUUCCGUUGGCGUAAUGGUAACGCGUCUCCCUCCUAAGGAGAAGACUGCGGGUUCGAGUUUCGGACGGAACG [C60U C61U U64G], the yeast fitness came out at 0.677.
As for GUUCCGUUGGCGUAAUGGUAACGCGUCUCCCUCCUAAGGAGAAGACUGCGGGUUCGAGGCCCGUCCGGAACG [U59G A65C], the yeast fitness was 0.558.
The same measure for GUUCCGUUGGCGUAAUGGUAACGCGUCUCCCUCCUAAGGAGAAGACUGCGGGUUCGAGUGCCGUAGGGUACG [C60G C66G A69U]: no more than 0.5; for GUUCCGUUGGCGUAAUGGUAACGCGUCUCCCUCCUAAGGAGAAGACUGCGGGUUCGAGUGUCAUACGGAACG [C60G C61U G63A]: no more than 0.5; for GUUCCGUUGGCGUAAUGGUAACGCGUCUCCCUCCUAAGGAGAAGACUGCGGGUUCGAGGACCGUACGGAACG [U59G C60A]: 0.509.
As for GUUCCGUUGGCGUAAUGGUAACGCGUCUCCCUCCUAAGGAGAAGACUGCGGGUUCGAGUUCCGAACGGAACG [C60U U64A], the yeast fitness worked out at 0.656.
GUUCCGUUGGCGUAAUGGUAACGCGUCUCCCUCCUAAGGAGAAGACUGCGGGUUCGAGUACCGUUCGGAACG [C60A A65U]: the yeast fitness worked out at 0.58.
As to GUUCCGUUGGCGUAAUGGUAACGCGUCUCCCUCCUAAGGAGAAGACUGCGGGUUCGAGGCCCGCUCGGAACG [U59G U64C A65U], the yeast fitness was no more than 0.5.
